SR-BI HDL uptake: inhibitors of SR-BI mediated HDL lipid uptake, primary screen, ldlA[mSR-BI] cells, fluorescence, single point. Scavenger receptor class B member 1 (Mus musculus), Q61009. inhibition, % at 12.5 µM. 0.96% of 320,000 active. ldlA[mSR-BI] CHO cells, DiI-HDL uptake fluorescence, 3 h;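 active means mean replicate inhibition of at least 70% and a set share of replicates each scoring 70 or more; inconclusive means meets just one of the two criteria; inactive means fails both criteria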;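 further: 0% = median of neutral control wells and 100% = median of positive control wells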
PvdQ acylase: P. aeruginosa PvdQ acylase inhibitors, primary screen, biochemical, fluorescence, plate reader and imaging, single point; PvdQ acylase [Pseudomonas aeruginosa LESB58]; 0.063% of 340,000 active; purified PvdQ acylase; inhibition, % at 10 µM; in the data active means inhibition above about 30%, passing the limit was not always enough; inconclusive means no clear call, values can overlap the other calls;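 further: 0% = vehicle neutral wells and 100% = reference inhibitor wells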
XiGFP reactiv: activators of inactive X chromosome reactivation, primary screen, imaging, XiGFP fibroblasts, GFP high-content imaging, set 2; XiGFP mouse fibroblasts, % GFP-positive cells imaging, 3 d; cells co-treated with 5-aza-dC sensitizer; scaled so ellipticine positive control = 100%; activation, % at 7.58 µM; 0.055% of 360,000 active;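 active means mean normalized replicate activation at least 10% and every replicate at or above 10%; inconclusive means only one of the two criteria met; inactive means mean below 10% and not all replicates reach 10%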;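 further: 0% = median of on-plate neutral control wells and 100% = ellipticine 6 µM median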
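System: 68-5-11 XiGFP fibroblast line; Timing: 3 days compound exposure; Compound dosing: one concentration, pinned; Benchmarks: positive control ellipticine, 6 µM final; Buffer or medium: DMEM containing 5-aza-dC.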
dFosB activator: activators of delta FosB homodimer, primary screen, biochemical, fluorescence polarization, TAMRA-CDK5 oligo, single point | Protein FosB (Mus musculus), P13346 | purified delta FosB; percent of positive-control signal above neutral wells | activation, % at 25 µM | 0.99% of 340,000 active | AID 493131, 2011;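 active means mean activation above about 17%, with every replicate also reaching it, limit read from the data, passing the limit was not always enough; inconclusive means only one of the two conditions met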
Target sequence (P13346 whole entry, looked up): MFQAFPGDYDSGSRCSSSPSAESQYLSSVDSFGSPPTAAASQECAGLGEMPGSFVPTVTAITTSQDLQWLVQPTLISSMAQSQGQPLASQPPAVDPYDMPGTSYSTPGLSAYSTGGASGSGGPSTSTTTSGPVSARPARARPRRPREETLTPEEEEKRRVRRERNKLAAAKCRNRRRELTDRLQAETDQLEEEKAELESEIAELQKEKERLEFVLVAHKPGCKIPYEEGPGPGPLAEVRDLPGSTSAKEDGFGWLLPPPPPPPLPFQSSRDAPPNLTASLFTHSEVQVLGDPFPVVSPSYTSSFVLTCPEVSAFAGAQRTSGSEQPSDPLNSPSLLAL
Ecoli rRNA inh: reduced GFP signal of wild-type E. coli, primary screen, bacterial rRNA inhibitor project, GFP/RFP fluorescence, OD600, single point; E. coli WT GFP vs humanized-ribosome RFP mutants, 24 h; hits give low values; DMSO median 0, no signal -100; GFP signal change (wild-type ribosome), % (test concentration not listed); 1.6% of 350,000 active; AID 720706, 2013;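 active means significant combined selectivity score with lowered wild-type GFP, culture density cut under 30%, mutant RFP and density less affected; inactive means any of these conditions unmet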
SR-BI uptake up: activators of SR-BI mediated DiI-HDL uptake, primary screen, ldlA[mSR-BI] CHO cells, DiI fluorescence | 3 h; 100 = double the neutral-control signal | activation, % at 12.5 µM | 0.096% of 320,000 active;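 active means mean replicate activation of at least 60% and every replicate at or above 60%; inconclusive means mean or all-replicate condition met, but not both; inactive means mean below 60% and not all replicates reaching 60%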;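 further: 0% = median plate neutral-control signal and 100% = twice that signal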
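Material: SR-BI-overexpressing, LDLR-lacking CHO cells | Dosing: Single compound concentration, delivered by pin transfer | Probe or stimulus: Labelled HDL, 10 µg/mL | Signal: Bottom-read cell fluorescence after medium removal, ex 550/em 595 nm | Schedule: 3 h, 37 °C | Evaluation: HDL uptake via cellular fluorescence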
* hit, by the source's call; ? = inconclusive; . = no result shown. Rows were chosen to be rich in hits. Some 2.6% of all compounds tested hit in one or more screens of this group.

SMILES	SR-BI HDL uptake	PvdQ acylase	XiGFP reactiv	dFosB activator	Ecoli rRNA inh	SR-BI uptake up
COc1cc(N/N=C(\C)c2ccc(N)cc2)nc(-c2ccccc2)n1	79*	-11	-1	-11	0	-79
Cc1ccc(CNC(=O)c2cc3c(-c4ccc(Cl)cc4)nn(C)c3s2)o1	76*	0	1	-21	-13	-76
CCCCOC(=O)/C=C/c1c(C)[nH]c(=O)[nH]c1=O	-17	15	0	-6	-34*	17
CC(=O)Nc1ccc(NC(=O)CCCSc2nc3ccccc3[nH]2)cc1	-6	-2	0	-1	2	6
Cc1cccc(NC(=O)CSc2nsc(SCC(=O)Nc3cccc(C)c3)c2C#N)c1	34	-15	0	4	-2	-34
CC(C)Cn1c(N)c(C(=O)COC(=O)/C=C/c2cccs2)c(=O)n(C)c1=O	.	1	0	-9	-23*	.
NC(=S)n1[nH]c(-c2ccc([N+](=O)[O-])cc2)c(N=Nc2ccccc2[N+](=O)[O-])c1=O	89*	-5	0	-2	22	-89
Cc1cccc(NC(=O)CSc2nnc(CNC(=O)c3ccc(S(=O)(=O)N(C)C)cc3)n2-c2cccc(C)c2)c1	85*	-1	0	-4	.	-85
CCC(=O)NCc1csc(-c2cccs2)n1	-12	3	0	-1	15	12
COc1cccc(/C=N/NC(=O)N/N=C/c2cccc(OC)c2O)c1O	83*	-8	0	-4	-31*	-83
CNC(=O)/C(C#N)=C/c1ccc(-c2ccccc2[N+](=O)[O-])o1	29	8	0	5	14	-29
CCOc1ccc(N(CC(=O)O)S(=O)(=O)c2cccnc2)cc1	-6	-7	0	0	9	6
CC1=C(C#N)C(=O)NC(=O)/C1=C\c1ccc(-c2cc(C)c(C)cc2[N+](=O)[O-])o1	18	-10	0	-11	-34*	-18
COc1ccc(-c2c(C(F)(F)F)oc3cc(OCC(=O)Nc4ccccc4C(F)(F)F)ccc3c2=O)cc1OC	65	0	0	-10	1	-65
Cc1cc(/C=N/n2cnnc2)c(C)n1-c1ccc(OCc2ccccc2F)cc1	1	-12	.	-21	-43*	-1
COc1ccc(/C=N\NC(=O)c2ccccc2)cc1COc1ccc(F)cc1	11	-3	0	-6	-10	-11
C[C@@H]1CN([C@@H](C)CO)C(=O)c2cc(NC(=O)c3ccncc3)ccc2O[C@@H](C)CCCCO[C@@H]1CN(C)C(=O)c1ccncc1	.	.	0	.	2	.
Cc1[nH]c2ccccc2c1/C=N/NC(=O)Nc1ccccc1	39	-17	0	-4	-20*	-39
COc1ccc(-c2sc3cc4c(cc3c2C#CC2(O)CCCCC2)OCO4)cc1	66	-4	0	-2	13	-66
Cc1ccc2nc(NC(=O)CN3C(=O)C4CC=CCC4C3=O)sc2c1 (configuration not stated)	12	15	0	-11	-25*	-12
Clc1ccc(-c2nc3ccc(Br)cn3c2Cc2ccsc2)cc1	.	.	0	.	-23*	.
CCOc1cc(/C=N/NC(=O)c2ccccc2-n2cccc2)ccc1O	4	-13	0	-2	-2	-4
COc1ccccc1-n1cnc2cc(NCc3ccccc3O)ccc21	10	5	1	-7	-18*	-10
COc1ccc(CNCCSc2nnnn2C)cc1OC	-3	-22	.	-6	.	3
C[C@@H]1CN([C@H](C)CO)S(=O)(=O)c2ccc(C3=CCCC3)cc2O[C@H]1CN(C)Cc1ccccc1	.	.	-1	.	0	.
SMILES	SR-BI HDL uptake	PvdQ acylase	XiGFP reactiv	dFosB activator	Ecoli rRNA inh	SR-BI uptake up
COC(=O)CN1C(=O)C(O)(CC(=O)c2ccc(Cl)cc2)c2ccccc21 (configuration not stated)	-2	-10	0	-4	-2	2
CN(C)c1cccc(-c2cc(Nc3ccc(C(C)(C)C)cc3)ncn2)c1	.	.	0	.	-9	.
CC/C(=N\Nc1ccnc2cc(Cl)ccc12)c1ccc(O)cc1	20	2	0	-8	3	-20
N#C/C(=C\c1c[nH]c2ccccc12)C(=O)NC1CCCC1	11	8	0	-5	-35*	-11
Nc1cc(=O)[nH]c(SCC(=O)Nc2ccc([N+](=O)[O-])cc2)n1	.	-12	0	-8	3	.
N#Cc1cnn(-c2ccc([N+](=O)[O-])cc2[N+](=O)[O-])c1N	.	.	0	.	-7.5*	.
O=C(Nc1ccc(N2CCCC2)cc1)C(c1ccccc1)c1ccccc1	40	-16	.	77*	.	-40
CC[C@]1(C(=O)OC)[C@H]2C(=O)N(Cc3ccccc3)C(=O)[C@H]2[C@H]2CN=C(SCc3ccc(C)cc3)N21	-19	6	0	-3	-35	19
O=C1CC(SC(=Nc2ccccc2)Nc2ccccc2)C(=O)N1c1cccc(Cl)c1 (configuration not stated)	78*	-10	.	-3	.	-78
COc1ccc2nc(C(F)(F)Cl)c(C#N)c(N)c2c1	27	-14	0	-6	-40*	-27
CCCCNc1c(-c2cccc(-c3ccc(OC)cc3)c2)nc2ccc(C)cn12	44	-13	0	0	13	-44
O=C(Nc1cccnc1)/C(N=Nc1c(Cl)cccc1Cl)=C(\O)c1ccccc1	38	16	0	-8	.	-38
CCN(CC)S(=O)(=O)c1ccc(NC(=O)COC(=O)c2c[nH]c(=O)[nH]c2=O)cc1	-24	1	0	1	4	23
